pIC50: −log10 of the molar value. Activity calls are given as the source filed them. The rule behind the calls is not given here.
Tests used:
[1] = Acute toxicity in ICR mouse assessed as survival at 512 mg/kg, oral gavage on day 14; assay type: organism-based; conditions: in vivo
In short: (§1)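 ICR mice of both sexes, 7 weeks old, held under SPF conditions. Each got one gavage dose (800, 640, 512, 409.6 or 327.8 mg/kg) or vehicle, n = 8 per group. Deaths were recorded at 1 h, 4 h, 3 d and 4–14 d. Behaviour, water and food intake, body weight and activity were followed to day 14. LD50 given with 95% confidence limits.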

Mus musculus [2] = assay: Acute toxicity in ICR mouse assessed as mortality at 800 mg/kg, oral gavage after 4 to 14 days; assay type: organism-based; conditions: in vivo; in short: as §1
DU-145 [3] = assay: Induction of cell cycle arrest in human DU145 cells assessed as cells accumulation at S phase at 0.16 uM after 24 hrs by propidium iodide staining-based flow cytometry (reference value: 24%); assay type: functional
DU-145 [4] = assay: Induction of cell cycle arrest in human DU145 cells assessed as cells accumulation at G2/M phase at 0.16 uM after 24 hrs by propidium iodide staining-based flow cytometry (reference value: 22%); assay type: functional
[5] = Antiproliferative activity against human WPMY-1 cells after 72 hrs by CCK8 assay; assay type: functional, cell-based; conditions: WPMY-1, 72 h
In short: (§2)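 CCK-8 assay: DU-145, H460, Bxpc-3, BEL-7404 and nontumor WPMY-1 cells seeded at 5 × 10^3 cells/well in 10% FCS DMEM overnight, then exposed in triplicate to 0.041−10 μM for 72 h. CCK-8 added for final 30 min, absorbance 450 nm; inhibition relative to medium-only controls after background subtraction; IC50 as concentration giving 50% inhibition.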

Cytochrome P450 1A2 = biological target: T1, Cytochrome P450 1A2 (Homo sapiens, UniProt P05177); assay: Inhibition of CYP1A2 in human liver microsomes after 1 hr by LC-MS/MS analysis
T1 sequence (P05177 whole entry): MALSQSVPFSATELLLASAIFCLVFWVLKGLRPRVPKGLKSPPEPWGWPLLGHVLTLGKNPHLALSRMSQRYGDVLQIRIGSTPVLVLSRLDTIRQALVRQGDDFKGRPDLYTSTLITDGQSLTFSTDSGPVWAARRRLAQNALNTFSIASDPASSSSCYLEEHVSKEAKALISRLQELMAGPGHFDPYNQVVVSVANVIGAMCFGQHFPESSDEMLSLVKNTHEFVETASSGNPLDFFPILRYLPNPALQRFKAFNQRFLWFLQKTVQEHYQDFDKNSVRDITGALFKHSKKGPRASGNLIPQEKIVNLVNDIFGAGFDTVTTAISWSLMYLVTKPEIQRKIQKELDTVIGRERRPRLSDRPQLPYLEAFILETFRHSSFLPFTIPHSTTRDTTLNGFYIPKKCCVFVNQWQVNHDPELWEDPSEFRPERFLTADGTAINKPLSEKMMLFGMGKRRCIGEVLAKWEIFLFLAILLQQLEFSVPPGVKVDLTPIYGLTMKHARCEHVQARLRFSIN

[6] = biological target: Serine/threonine-protein kinase mTOR (Homo sapiens) (UniProt P42345); assay: Effect on mTOR protein expression in human DU145 cells at 0.08 to 0.32 uM after 24 hrs by Western blot analysis; assay type: functional, cell-based; conditions: DU-145
In short: (§3)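 DU-145 cells (5 × 10^5/well) in 10% FCS Ham's F-12K overnight, treated in duplicate with compound or vehicle 24 h; lysed (Tris pH 8, EGTA, NaCl, NP-40, Triton X-100), protein by BCA. Blots blocked in 5% milk, probed for AKT, p-AKT Ser473, mTOR, p-mTOR Ser2448, Bax, Bcl-2, β-actin; ECL detection, densitometry relative to control; three separate experiments.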

[7] = Antiproliferative activity against human Bel7404 cells after 72 hrs by CCK8 assay; assay type: functional, cell-based; conditions: BEL-7404, 72 h; in short: as §2
DU-145 [8] = assay: Induction of cell cycle arrest in human DU145 cells assessed as cells accumulation at G0/G1 phase at 0.16 uM after 24 hrs by propidium iodide staining-based flow cytometry (reference value: 54%); assay type: functional
[9] = Stability in rat plasma assessed as compound remaining after 1 hr by LC-MS/MS analysis; assay type: ADME, cell-free; conditions: read-out: Stability
In short: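 Compound at 50 ng/mL incubated in pooled heparinized rat plasma, 37 °C, 60 min. Proteins precipitated with 5 volumes cold acetonitrile containing internal standard; remaining compound measured by LC−MS/MS and expressed as percent remaining; mean ± SD.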

[10] = Acute toxicity oral gavage treated in ICR mouse assessed as mortality measured up to 14 days; assay type: organism-based; conditions: in vivo; in short: as §1
[11] = Acute toxicity in ICR mouse assessed as survival at 800 mg/kg, oral gavage on day 14; assay type: organism-based; conditions: in vivo; in short: as §1
DU-145 [12] = assay: Induction of cell cycle arrest in human DU145 cells assessed as cells accumulation at S phase at 0.08 uM after 24 hrs by propidium iodide staining-based flow cytometry (reference value: 24%); assay type: functional
Mus musculus [13] = assay: Acute toxicity in ICR mouse assessed as mortality at 409.6 mg/kg, oral gavage after 1 hr; assay type: organism-based; conditions: in vivo; in short: as §1
Mus musculus [14] = assay: Acute toxicity in ICR mouse assessed as total mortality at […] mg/kg, oral gavage up to 14 days; assay type: organism-based; conditions: in vivo, 336 h; in short: as §1
Mus musculus [15] = assay: Acute toxicity in ICR mouse assessed as mortality at 512 mg/kg, oral gavage after 4 hrs; assay type: organism-based; conditions: in vivo; in short: as §1
Mus musculus [16] = assay: Acute toxicity in ICR mouse assessed as mortality at 327.8 mg/kg, oral gavage after 1 hr; assay type: organism-based; conditions: in vivo; in short: as §1
DU-145 [17] = assay: Induction of apoptosis in human DU145 cells assessed as reduction in Bcl2 expression at 0.08 to 0.32 uM after 24 hrs by Western blot analysis; assay type: functional, cell-based; in short: as §3
[18] = Reduction in phosphorylated Akt protein expression in human DU145 cells at 0.08 to 0.32 uM after 24 hrs by Western blot analysis; assay type: functional, cell-based; conditions: DU-145; in short: as §3
[19] = Apparent permeability across apical to basolateral side in human Caco2 cells at 0.5 uM measured after 30 mins by LC-MS/MS analysis; assay type: ADME, cell-based; conditions: Caco-2
In short: (§4)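 Caco2 monolayers (passages 20−40) grown 21 days at 37 °C, 5% CO2; integrity checked by TEER. Test drug 0.5 μM applied in triplicate, apical pH 6.8, basolateral pH 7.4, 37 °C for 30 min, A→B and B→A. Donor and receiver sampled, concentration by LC−MS/MS; Papp calculated; efflux ratio = Papp B→A / Papp A→B.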

Mus musculus [20] = assay: Acute toxicity in ICR mouse assessed as mortality at 512 mg/kg, oral gavage after 4 to 14 days; assay type: organism-based; conditions: in vivo; in short: as §1
[21] = Antiproliferative activity against human BxPC3 cells after 72 hrs by CCK8 assay; assay type: functional, cell-based; conditions: BXPC-3, 72 h; in short: as §2
[22] = Apparent permeability across basolateral to apical side in human Caco2 cells at 0.5 uM measured after 30 mins by LC-MS/MS analysis; assay type: ADME, cell-based; conditions: Caco-2; in short: as §4
[23] = Acute toxicity in ICR mouse assessed as survival at 640 mg/kg, oral gavage on day 14; assay type: organism-based; conditions: in vivo; in short: as §1

Structure (SMILES): CC1(C)CC[C@]23CC[C@@]4(C)[C@]5(C)CC[C@H]6C(C)(C)C(=O)C(C#N)=C[C@]6(C)C5=CC(=O)[C@@]4([C@@H]2C1)N(C1CCCCC1)C3=O
- survival at 14 day [1]: 63%
- Activity (Mus musculus [2]): Non-toxic
- Activity (DU-145 [3]): 10%
- Activity (DU-145 [4]): 22%
- pIC50 [5]: 5.22
- pIC50 (Cytochrome P450 1A2): < 4.00
- Activity [6]: inactive
- pIC50 [7]: 6.34
- Activity (DU-145 [8]): 68%
- remaining at 1 h [9]: 46%
- LD50 at 336 h [10]: 541 mg/kg
- survival at 14 day [11]: 0%
- Activity (DU-145 [12]): 25%
- Activity (Mus musculus [13]): Non-toxic
- Activity (Mus musculus [14]): Toxic
- Activity (Mus musculus [15]): Non-toxic
- Activity (Mus musculus [16]): Non-toxic
- inhibition (DU-145 [17]): Active
- inhibition [18]: Active
- Papp A→B at 0.5 h, 0.5 µM [19]: 0.045 ×10⁻⁶ cm/s
- Activity (Mus musculus [20]): Non-toxic
- pIC50 [21]: 6.48
- Papp B→A at 0.5 h, 0.5 µM [22]: 0.059 ×10⁻⁶ cm/s
- survival at 14 day [23]: 25%
